From ChEMBL document CHEMBL2424641, “Synthesis and evaluation of novel radioligands for positron emission tomography imaging of the orexin-2 receptor” (J Med Chem, 2013)
pKi: −log10 of the molar value. Active and inactive are the calls of the source. The calls are words filed in the database; no cut-off is given here.

Key:
[1] = Octanol-phosphate buffer partition coefficient, log D of the compound at pH 7.4 by Shake flask method; type: physicochemical
Procedure, shortened: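 [11C]-labelled compound (about 200 000 cpm) in n-octanol and 0.1 M PBS pH 7.4, vortexed 3 min at rt and centrifuged; weighed aliquots of each phase γ-counted, with the organic layer repartitioned until stable. log D = log(cpm/g octanol ÷ cpm/g PBS); triplicate.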

Hippocampus = assay: Drug uptake in P-gp-knockout rat hippocampus at 78.7 to 189.8 MBq, iv after 90 mins by PET analysis; type: ADME, organism-based; details: in vivo, 1.5 h
Procedure, shortened: (§1)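 Male Mdr1a-knockout rats (410−500 g) under 1.5% isoflurane at 37 °C; [11C] tracer 78.7−189.8 MBq by tail vein. 90 min list-mode microPET scan with filtered back-projection; ROIs drawn on MRI template; decay-corrected %ID/mL, n = 3. Blocking: unlabeled compound 10 mg/kg po in 5% DMSO/10% cremophor in 10 mM HCl, given 1 h before tracer.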

Cerebellum = assay: Drug uptake in P-gp-knockout rat cerebellum at 78.7 to 189.8 MBq, iv after 90 mins by PET analysis in presence of 10 mg/kg, po unlabeled compound; type: ADME, organism-based; set-up: dose 10 mg/kg, route oral; details: in vivo, 1.5 h; procedure, shortened: as §1
[2] = Drug uptake in P-gp-knockout rat neocortex at 78.7 to 189.8 MBq, iv after 90 mins by PET analysis; type: ADME, organism-based; details: in vivo, 1.5 h; procedure, shortened: as §1
Thalamus = assay: Drug uptake in P-gp-knockout rat thalamus at 78.7 to 189.8 MBq, iv after 90 mins by PET analysis; type: ADME, organism-based; details: in vivo, 1.5 h; procedure, shortened: as §1
[3] = target: T1, Orexin receptor type 2 (Rattus norvegicus) (UniProt P56719); assay: Binding affinity to OX2 receptor in coronal rat neocortex layer 6 at 2 nM by autoradiography; details: tested as the 11C-labelled form
T1 sequence (whole entry): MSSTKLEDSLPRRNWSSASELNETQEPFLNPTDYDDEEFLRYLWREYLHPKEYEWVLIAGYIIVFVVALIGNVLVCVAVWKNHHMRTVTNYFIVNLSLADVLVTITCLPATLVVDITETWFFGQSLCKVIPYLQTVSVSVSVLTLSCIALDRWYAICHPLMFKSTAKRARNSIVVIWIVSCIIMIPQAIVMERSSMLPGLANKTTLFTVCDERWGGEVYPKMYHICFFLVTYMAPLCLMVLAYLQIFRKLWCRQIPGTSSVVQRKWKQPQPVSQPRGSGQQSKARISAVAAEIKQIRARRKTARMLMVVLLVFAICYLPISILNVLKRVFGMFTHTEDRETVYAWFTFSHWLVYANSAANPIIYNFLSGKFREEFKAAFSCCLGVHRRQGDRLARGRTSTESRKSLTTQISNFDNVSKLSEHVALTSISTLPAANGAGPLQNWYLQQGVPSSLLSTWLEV
Procedure, shortened: (§2)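 Rat brain sections (20 μm) preincubated 20 min at rt in 25 mM HEPES pH 7.4 with 5 mM MgCl2 and 1 mM CaCl2, then incubated 60 min at rt with 11C radioligand; nonspecific binding with 10 μM unlabeled compound. Sections washed three times in cold water, dried, exposed to imaging plate 1 h alongside calibrated radioactive standards.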

[4] = target: T1, Orexin receptor type 2 (Rattus norvegicus); assay: Binding affinity to OX2 receptor in coronal rat hypothalamus at 2.5 nM by autoradiography; details: tested as the 11C-labelled form; procedure, shortened: as §2
Orexin receptor type 2 = target: T2, Orexin receptor type 2 (Homo sapiens, UniProt O43614); assay: Displacement of [125I]-orexin-A from human OX2 receptor expressed in CHO cells after 30 mins by liquid scintillation counting analysis; type: cell-based
T2 sequence (O43614 whole entry): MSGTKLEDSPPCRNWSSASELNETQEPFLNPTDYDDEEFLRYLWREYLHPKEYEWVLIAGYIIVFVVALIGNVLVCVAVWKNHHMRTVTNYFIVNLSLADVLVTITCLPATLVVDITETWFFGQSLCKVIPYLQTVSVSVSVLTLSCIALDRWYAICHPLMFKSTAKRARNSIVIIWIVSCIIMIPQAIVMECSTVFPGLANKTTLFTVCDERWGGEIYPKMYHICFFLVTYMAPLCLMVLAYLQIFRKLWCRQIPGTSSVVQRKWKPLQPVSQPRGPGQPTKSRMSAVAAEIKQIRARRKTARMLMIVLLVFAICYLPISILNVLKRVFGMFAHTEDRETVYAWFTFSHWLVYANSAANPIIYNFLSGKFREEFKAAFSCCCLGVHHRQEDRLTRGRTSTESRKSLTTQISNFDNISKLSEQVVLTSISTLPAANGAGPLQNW
Procedure, shortened: (§3)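 CHO membranes expressing human OX1R or OX2R (5 μg protein) incubated 30 min at rt with compound and [125I]-orexin A (2 nM stock) in HEPES buffer pH 7.5 with MgCl2, CaCl2, BSA. Nonspecific binding with 10 μM orexin A. Wells washed with HEPES/525 mM NaCl and DPM counted. % inhibition from test, control and nonspecific counts; mean of three wells.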

[5] = Flux ratio of permeability from apical to basolateral to basolateral to apical side in pig LLC cells expressing MDR1 after 2 hrs; type: ADME, cell-based, Sus scrofa
Procedure, shortened: (§4)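 LLC-PK1 and LLC-MDR1 monolayers, 5 days post-seeding, preincubated 2 h at 37 °C in HBSS/10 mM HEPES. Compound added apically or basally, 2 h at 37 °C; opposite side assayed by LC-MS. Papp = Q/t/C0/A; FR = Papp(b→a)/Papp(a→b); corrected FR = FR(LLC-MDR1)/FR(LLC-PK1).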

[6] = target: T1, Orexin receptor type 2 (Rattus norvegicus); assay: Binding affinity to OX2 receptor in coronal rat brain neocortex layer 6 at 2.5 nM by autoradiography; type: tissue-based; details: tested as the 11C-labelled form; procedure, shortened: as §2
[7] = target: Cannabinoid receptor 1 (Homo sapiens) (UniProt P21554); assay: Antagonist activity at cannabinoid CB1 receptor (unknown origin) expressed in HEK 293 cells coexpressing Gqi5 chimeric G-protein after 1 hr by fluorescence-based analysis; type: cell-based
Sequence of Cannabinoid receptor 1 (Homo sapiens) (P21554 whole entry): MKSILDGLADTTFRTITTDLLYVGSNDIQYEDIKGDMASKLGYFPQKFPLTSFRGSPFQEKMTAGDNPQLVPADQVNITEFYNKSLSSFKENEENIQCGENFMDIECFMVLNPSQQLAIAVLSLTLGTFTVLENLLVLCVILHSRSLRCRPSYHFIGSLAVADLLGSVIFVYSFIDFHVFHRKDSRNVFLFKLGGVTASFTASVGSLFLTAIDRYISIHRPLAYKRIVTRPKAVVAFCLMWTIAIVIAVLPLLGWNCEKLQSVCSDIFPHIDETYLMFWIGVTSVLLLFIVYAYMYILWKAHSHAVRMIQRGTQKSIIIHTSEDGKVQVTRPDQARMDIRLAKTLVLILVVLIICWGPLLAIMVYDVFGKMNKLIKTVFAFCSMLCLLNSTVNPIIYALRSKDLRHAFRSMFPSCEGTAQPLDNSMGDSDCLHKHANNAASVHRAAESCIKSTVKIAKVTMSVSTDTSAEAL
Procedure, shortened: (§5)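 HEK293 cells stably expressing target GPCR with Gqi5 chimeric G-protein, seeded on collagen I plates and cultured overnight; calcium dye loaded 1 h at 37 °C. Compound at final 3, 10, 30 μM preincubated 1 h at rt, then reference agonist added at EC20 or EC80; Ca2+ fluorescence read in real time.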

[8] = target: Melatonin receptor type 1A (Homo sapiens) (UniProt P48039); assay: Antagonist activity at melatonin MT1A receptor (unknown origin) expressed in HEK 293 cells coexpressing Gqi5 chimeric G-protein after 1 hr by fluorescence-based analysis; type: cell-based; procedure, shortened: as §5
Sequence of Melatonin receptor type 1A (Homo sapiens) (P48039 whole entry): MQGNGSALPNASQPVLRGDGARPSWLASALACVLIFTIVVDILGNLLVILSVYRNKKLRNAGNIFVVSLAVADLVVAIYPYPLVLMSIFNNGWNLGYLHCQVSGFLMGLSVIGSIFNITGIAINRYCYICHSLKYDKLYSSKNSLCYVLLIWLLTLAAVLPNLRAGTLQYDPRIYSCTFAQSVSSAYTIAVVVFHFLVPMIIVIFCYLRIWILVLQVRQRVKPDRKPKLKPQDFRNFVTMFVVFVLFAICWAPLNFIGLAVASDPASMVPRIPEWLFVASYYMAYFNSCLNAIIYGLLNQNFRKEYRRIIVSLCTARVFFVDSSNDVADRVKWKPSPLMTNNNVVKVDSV

[9] = Ratio of flux ratio in pig LLC cells expressing MDR1 to flux ratio on pig LLC-PK1 cells; type: ADME, cell-based, Sus scrofa; procedure, shortened: as §4
LLC-PK1 = assay: Flux ratio of permeability from apical to basolateral to basolateral to apical side in pig LLC-PK1 cells after 2 hrs; type: ADME, cell-based, Sus scrofa; details: llc-pk1, 2 h; procedure, shortened: as §4
[10] = target: T1, Orexin receptor type 2 (Rattus norvegicus); assay: Binding affinity to OX2 receptor in rat brain neocortex layer 6 at 3.6 nM by autoradiography in presence of EMPA; type: tissue-based; details: tested as the 11C-labelled form
[11] = target: T3, Orexin/Hypocretin receptor type 1 (Homo sapiens, UniProt O43613); assay: Displacement of [125I]-orexin-A from human OX1 receptor expressed in CHO cells after 30 mins by liquid scintillation counting analysis; type: cell-based; procedure, shortened: as §3
T3 sequence (O43613 whole entry): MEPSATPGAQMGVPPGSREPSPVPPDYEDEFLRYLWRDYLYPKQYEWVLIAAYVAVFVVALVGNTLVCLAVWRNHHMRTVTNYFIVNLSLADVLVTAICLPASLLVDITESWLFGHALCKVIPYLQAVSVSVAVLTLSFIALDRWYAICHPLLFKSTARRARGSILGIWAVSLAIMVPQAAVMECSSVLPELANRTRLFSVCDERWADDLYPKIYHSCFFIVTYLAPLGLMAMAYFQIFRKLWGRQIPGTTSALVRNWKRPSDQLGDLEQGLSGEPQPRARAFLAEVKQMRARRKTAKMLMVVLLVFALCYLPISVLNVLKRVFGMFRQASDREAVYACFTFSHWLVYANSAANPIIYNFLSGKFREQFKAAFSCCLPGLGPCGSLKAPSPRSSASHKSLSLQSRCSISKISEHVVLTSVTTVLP

[12] = target: T1, Orexin receptor type 2 (Rattus norvegicus); assay: Binding affinity to OX2 receptor in rat brain neocortex layer 6 at 3.6 nM by autoradiography in presence of suvorexant; type: tissue-based; details: tested as the 11C-labelled form
[13] = HEK293, tested as the 11C-labelled form

Compound `Cc1ncc(OC[C@@]2(c3cccc(F)c3)C[C@H]2C(=O)Nc2ccc(F)c(O[11CH3])n2)c(C)n1` has a logD [1] of 3.6.

For `Cc1ncc(OC[C@@]2(c3cccc(F)c3)C[C@H]2C(=O)Nc2cc(O[11CH3])c(F)cn2)c(C)n1`, the Drug uptake (Hippocampus) was “Active”, the Drug uptake (Cerebellum) was “Not Active” and the Drug uptake [2] was “Active”. For the same compound, the logD [1] was 2.93 and the Drug uptake (Thalamus) was “Active”.

In the case of `COCc1nc(C)ncc1OC[C@@]1(c2cccc(F)c2)C[C@H]1C(=O)Nc1ccc(F)cn1`, the Activity [3] was “Active”, the Activity [4] was “Active” and the pKi (Orexin receptor type 2) was 9.00. For the same compound, the Drug uptake (Hippocampus) was “Active”, the Drug uptake (Cerebellum) was “Active” and the Drug uptake [2] was “Active”. The Ratio [5] was 2.61, the Activity [6] was “Active” and the Activity ([7]; HEK293) was “Active”. The Activity [7, 13] was “Active”, the Activity ([8]; HEK293) was “Active” and the Activity [8, 13] was “Active”. The Ratio [9] was 3.11, the Ratio (LLC-PK1) was 0.84 and the Activity [10] was “inactive”. For the same compound, the logD [1] was 2.97, the Drug uptake (Thalamus) was “Active” and the pKi [11] was 9.00. For the same compound, the Activity [12] was “inactive”.
